Measured values from ChEMBL document CHEMBL1124260, “Synthesis and antitumor activity of quaternary ellipticine glycosides, a series of novel and highly active antitumor agents” (1988).

Columns and labels:
Mus musculus [1] = assay: Number of survivors out of 6 ip implanted L1210 leukemia mouse tested after 80 days at 2.5 mg/kg; assay type: functional; details: route intraperitoneal
Method in brief: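 Female BDF1 mice implanted ip with ascitic fluid holding 10^5 L1210 cells. Saline-dissolved drug given ip daily on days 1-5, starting 24 h after implant. Six mice per dose group, followed 80 days. Survivors/total counted at day 80; ILS % from mean survival time vs controls.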

Mus musculus [2] = assay: Antitumor activity against ip implanted L1210 leukemia in mouse after ip administration of 2.5 mg/kg for 5 days expressed as increase in mean life span; assay type: functional; details: 120 h, route intraperitoneal
Method in brief: (§1)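 Drug was dissolved in 0.9% NaCl, diluted just before use and given ip once daily for 5 consecutive days, starting 24 h after transplant. ILS % = mean survival time of treated vs control mice, observed for 80 days.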

Mus musculus [3] = assay: Inhibition of sc implanted syngeneic colon 38 carcinoma by ip administration at 5 mg/kg on 1, 3, 5, 7, 9 days measured as inhibition ratio; assay type: functional; details: route subcutaneous
Method in brief: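 Tumor homogenate (70 mg) implanted into the axillary region of female BDF1 mice. Drug dissolved in 0.9% NaCl and diluted with saline just before use, then given ip on days 1, 3, 5, 7 and 9. Tumor length and width were measured by caliper on day 20 after inoculation and converted to estimated weight. Result reported as treated vs control tumor weight, T/C %.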

Mus musculus [4] = assay: Antitumor activity against ip implanted syngeneic P388 leukemia in mouse after ip administration of 5 mg/kg for 5 days expressed as increase in mean life span; assay type: functional; details: 120 h, route intraperitoneal
Method in brief: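 Saline-dissolved drug was given ip daily for 5 consecutive days, beginning 24 h post-transplant. ILS % was calculated from treated vs control mean survival time over an 80-day observation period.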

Mus musculus [5] = assay: Effect on ip implanted syngeneic B16 melanoma by ip administration for 9 days at 2.5 mg/kg was measured as increase in mean life span; details: 216 h
Mus musculus [6] = assay: Antitumor activity against ip implanted L1210 leukemia in mouse after ip administration of 5 mg/kg for 5 days expressed as increase in mean life span; assay type: functional; details: Mus musculus, L1210, ip, 120 h, route intraperitoneal; method in brief: as §1

Cc1c2cc[n+]([C@H]3O[C@@H](CO)[C@H](O)[C@@H](O)[C@@H]3O)cc2c(C)c2c1[nH]c1ccc(O)cc12.[Br-]
Cures (Mus musculus [1]): 0 | ILS at 2.5 mg/kg (Mus musculus [2]): 58%

CC(=O)[O-].Cc1c2cc[n+](C)cc2c(C)c2c1[nH]c1ccc(O)cc12 [ELLIPTINIUM ACETATE]
T/C (Mus musculus [3]): 38% | ILS at 5 mg/kg (Mus musculus [4]): 90% | ILS at 2.5 mg/kg (Mus musculus [5]): 35% | ILS at 5 mg/kg (Mus musculus [6]): 48%
